Results as given in ChEMBL document CHEMBL1147721, “Identification of new diamine scaffolds with activity against Mycobacterium tuberculosis” (J Med Chem, 2006).
In brackets after ≈: the same amount, converted by molar mass. Activity calls are given as the source filed them. No cut-off for these calls is given here.

Columns and labels:
[1] = test system: Mycobacterium tuberculosis; assay: Antimycobacterial activity against Mycobacterium tuberculosis by broth microdilution assay; format: functional
Outline: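 MIC by broth microdilution against M. tuberculosis. Library mixtures were screened unpurified, and active wells were deconvoluted and re-tested as individual compounds. Purified compounds (≥95%) were tested from 10 mM methanol stocks. INH, rifampicin and EMB were controls.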

[2] = test system: HepG2; assay: Cytotoxicity against human HepG2 cell line by MTS assay; format: functional, cell-based
[3] = test system: HepG2; assay: Selectivity index, IC50 for human HepG2 cell line/MIC for Mycobacterium tuberculosis; format: functional
Outline: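 SI = IC50/MIC: HepG2 IC50 from the MTS assay divided by the M. tuberculosis MIC from broth microdilution.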

[4] = test system: Mus musculus; assay: Reduction in body weight of C3H mouse infected with 10^6 CFU of Mycobacterium tuberculosis H37Rv at 10 mg/kg, po after 20 days; format: functional; set-up: scale not given: the % may be the effect or the level left
Outline: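 Rapid-progression model: C3H mice infected iv with 10^6 CFU M. tuberculosis H37Rv. Oral gavage at 10 mg/kg daily (dose not optimised) started day 7 and ran 10 days. Body weight was monitored from day 0, 6 mice per group. Controls were uninfected, infected untreated, and INH 25 mg/kg.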

[5] = test system: Mycobacterium tuberculosis; assay: Antimycobacterial activity against recombinant Mycobacterium tuberculosis containing Rv0341 promoter by luciferase assay; format: functional; set-up: concentration or dose not given beside the values
Outline: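 Recombinant M. tuberculosis carrying the Rv0341 promoter fused to firefly luciferase was treated and luminescence read. Activity is given as percent of EMB activity (EMB = 100%). In screening, luminescence above 1.5-fold the untreated background counted as active.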

[6] = test system: Mycobacterium tuberculosis; assay: Reduction in CFU in C57BL/6 mouse infected with 10^5 CFU of Mycobacterium tuberculosis H37Rv at 10 mg/kg after 20 days; format: functional
Outline: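 Low-dose chronic TB mouse model with M. tuberculosis H37Rv. Treatment began 20 days after infection: 10 mg/kg daily by oral gavage, 5 days/week for four weeks. INH 25 mg/kg was the positive control. Organ CFU were compared with infected untreated mice.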

SMILES	MIC [1] [µM]	IC50 [2] [µM]	Selectivity index [3]	Activity [4] [%]	Activity [5]	Log10 cfu [6]
c1ccc(COc2ccc(CN3CCN(Cc4ccccc4)CC3)cc2)cc1	6.25 (≈ 2.33 µg/mL)	54	9	12	inactive	1
COc1ccccc1CN1CCN(C(c2ccccc2)c2ccc(Cl)cc2)CC1 (stereo not drawn)	6.25 (≈ 2.54 µg/mL)	65	10		inactive	
C1CCC2CC(N3CCCN(C4CCC5CCCCC5C4)CC3)CCC2C1 (mixture of isomers)	1.56	54	35		127%	
NNC(=O)c1ccncc1 [ISONIAZID]						3.5
CC1(C)C2CC=C(CN3CCN(Cc4ccccc4)CC3)C1C2 (stereo not drawn)	6.25 (≈ 1.94 µg/mL)	64	10		inactive	
Clc1ccc(C(c2ccccc2)N2CCN(C3CCC4CCCCC4C3)CC2)cc1 (stereo not drawn)	6.25 (≈ 2.64 µg/mL)	47	8		inactive	
CCOc1ccccc1CN1CCCN(Cc2ccccc2OCC)CC1	1.56 (≈ 0.575 µg/mL)	71	46	21	70%	
CC1(C)C2CC=C(CN3CCCN(CC4=CCC5CC4C5(C)C)CC3)C1C2	3.13 (≈ 1.15 µg/mL)		35		113%	
c1ccc(COc2ccc(CN3CCCN(Cc4ccc(OCc5ccccc5)cc4)CC3)cc2)cc1	3.13 (≈ 1.54 µg/mL)	56	18		inactive	
Fc1ccc(N2CCN(C3CCC4CCCCC4C3)CC2)cc1 (stereo not drawn)	12.5 (≈ 3.96 µg/mL)	86	7		157%	
COc1ccccc1CN1CCCN(Cc2ccccc2OC)CC1	6.25 (≈ 2.13 µg/mL)		17		138%	
C1CN(C2C3CC4CC(C3)CC2C4)CCN(C2C3CC4CC(C3)CC2C4)C1 (stereo not drawn)	1.56 (≈ 0.575 µg/mL)		84.6	12	126%	0.7
C=C(C)[C@@H]1CC=C(CN2CCN(Cc3ccccc3)CC2)CC1	3.13 (≈ 0.972 µg/mL)	60	19		inactive	
C1CCCC(N2CCCN(C3CCCCCCC3)CC2)CCC1	1.56 (≈ 0.5 µg/mL)	74	47		81%	
Fc1ccccc1N1CCN(C2CCC3CCCCC3C2)CC1 (stereo not drawn)	12.5 (≈ 3.96 µg/mL)	70	6		145%	
C=C(C)[C@@H]1CC=C(CN2CCCN(CC3=CC[C@@H](C(=C)C)CC3)CC2)CC1	6.25 (≈ 2.3 µg/mL)	81	13		inactive	
